Test: Toxicity liver stage against HepG2, at 10uM
Type: cell-based
Design: test concentration 10 uM, cell line HepG2-A16-CD81EGFP
Settings: human, HepG2-A16-CD81EGFP cells; read-out: INHIBITION
Method in brief: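 Uninfected HepG2-A16-CD81EGFP cells, 3 × 10^3 per well, 1536-well, plated on prespotted compound at 10 μM final, parasite-free screening media added to match infected plates; puromycin 10 μM positive, DMSO 0.5% negative; run in parallel with 48 h PbLuc assay at 37 °C, 5% CO2; viability by CellTiter-Glo luminescence, normalized to controls.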

| SMILES | cytotoxicity at 10 µM [%] |
| --- | --- |
| COc1ccc(CNC[C@H]2COCc3nc4cccnc4n32)cc1 | -0.61 |
| CC(=O)N1CC[C@H]2CC(=O)N(C3CC3)CC[C@H]2C1 | -0.434 |
| Cc1occc(=O)c1OCc1noc(C(=O)NC2CCCC2)n1 | 0.618 |
| COc1cc2c(cc1OC)C(=O)C(Sc1nncn1C)C2 (centres undefined) | -5.65 |
| CC(=O)c1c(C)nn(CC(=O)Nc2ccc(Br)cc2)c1C | -9.87 |
| Cc1nccn1-c1ccc(=O)n(CCNC(=O)c2c(F)cccc2Cl)n1 | -9.98 |
| COc1ccc(OC)c(-c2cc(C(=O)NCC3(CO)CC3)n(C)n2)c1 | -2.46 |
| O=C(O)CC(CC(=O)NCCc1cccs1)c1cccs1 (centres undefined) | -11.4 |
| COc1c2ccc(C(=O)NCCCn3ncccc3=O)cc2nn1C | 0.905 |
| Cc1occc1C(=O)N1CCn2c(Cn3cncn3)cnc2C1C (centres undefined) | -5.17 |
| CC(C)CCN1C2(CCN(C(=O)N(C)C)C2)c2ccccc2S1(=O)=O (centres undefined) | 2.11 |
| Cc1cccc(C(=O)N2CCC3(CC(C(=O)N(C)C(C)C)=NO3)C2)c1 (centres undefined) | -127 |
| CCOC(=O)N1CCN(c2nc(NCCO)c3ccccc3n2)CC1 | -1.32 |
| Cc1ccc(N2N=C(C(=O)O)S(=O)(=O)c3cccnc32)cc1 | -8.87 |
| CC(C)n1[nH]c(=O)c2c1NC(=O)CSC2c1ccc(OCC(N)=O)cc1 (centres undefined) | 8.46 |
| COCC(=O)NCCn1ccc2c(OC)cccc21 | 3.07 |
| O=C(COc1coc(CN2CCOCC2)cc1=O)c1ccc(Cl)cc1 | -10.6 |
| c1ccc(O[C@H]2CC[C@H]3[C@H]2OCCN3Cc2nccs2)nc1 | -12.6 |
| c1nc2c(c(C3CC3)n1)CCN(Cc1ccoc1)CC2 | -22.7 |
| CC(C(=O)N1CCN(c2ccc(F)cc2)CC1)n1cc(Br)cn1 (centres undefined) | 9.35 |
| COCCNC(=O)CN1CC=C(n2c(C)nc(=O)c3ccccc32)CC1 | -5.45 |
| CC(=O)N1CCCC1(C(=O)N1CCCC1)c1cnccn1 (centres undefined) | 0.142 |
| Cn1cnc(NC(=O)C2CC(=O)N(c3cccc(F)c3)C2)n1 (centres undefined) | 4.28 |
| Cc1ccc(S(=O)(=O)N2CC[C@@H]3C[C@H](NC(=O)c4n[nH]cc4Cl)[C@@H]32)cc1 | 4.31 |
| COCC(=O)N[C@@H]1CN(Cc2c[nH]nc2-c2cccs2)C[C@H]1O | 1.48 |
| CCC(CN1CCCC1)NC(=O)Cc1c(C)[nH]c2cc(C)cc(C)c12 (centres undefined) | 2.73 |
| Cc1ccc(C(=O)N2CCN(c3ncnc4nc(N)ccc34)CC2)o1 | 7.55 |

| SMILES | cytotoxicity at 10 µM [%] |
| --- | --- |
| CC(C)CC(CCO)CNC(=O)N1CCOC2(CCCC2)C1 (centres undefined) | 6.37 |
| CCc1noc(C(C)N2CCN(CCc3ccncc3)CC2)n1 (centres undefined) | 1.6 |
| Cc1nnc(NCC2(c3ccccc3)CCOCC2)c(C#N)c1C | 7.35 |
| Cc1ccc(CNC(=O)NC2CCCN(c3ncccn3)C2)cn1 (centres undefined) | 3.08 |
| CN(Cc1nccn1CC(F)(F)F)C(=O)c1ccc2c(c1)OCO2 | 1.09 |
| Cc1ncsc1CNC(=O)N1CCN(Cc2ccccc2)CC1C (centres undefined) | -131 |
| O=c1oc2ccccc2n1CCCN1CCCC1c1ccc(O)cc1 (centres undefined) | 7.87 |
| O=C(CCn1nnc2ccccc2c1=O)N(CC1CCOC1)C1CC1 (centres undefined) | -8.5 |
| Cc1cccc(N2CCN(C(=O)Cc3ccccc3O)C(C)C2)n1 (centres undefined) | 13.5 |
| COc1cc(C)nc(N2CCN(C(=O)CCc3nccs3)CC2)n1 | -15.8 |
| c1ccc(CO[C@@H]2CN(Cc3ccoc3)[C@@H]3COC[C@@H]32)nc1 | -105 |
| CCN(Cc1nccn1C)C(=O)c1ccc(NCc2ccccc2)nc1 | -14.3 |
| CN(CCC(O)c1ccccc1)c1cc(C2CC2)ncn1 (centres undefined) | -141 |
| COCCNCC1(O)CCCN(Cc2ccc(F)c(F)c2)C1=O (centres undefined) | 3.93 |
| O=C(CCCn1cncn1)N1CCC2(CCCN(CC3CC3)C2=O)C1 (centres undefined) | -0.611 |
| CCCc1cc(C(=O)N(C)Cc2cccc3cnccc23)n(C)n1 | 0.109 |
| N#Cc1cccc(N2CCC3(CCC(=O)N(CC4CCCO4)C3)CC2)n1 (centres undefined) | 4.11 |
| O=C(NCCc1csc(-c2cnccn2)n1)c1cnn[nH]1 | 6.46 |
| O=C1O[C@@H]2CN(Cc3ccccc3)C[C@@H]2N1CCCN1CCOCC1 | -1.18 |
| c1cnn(Cc2nnc(C3CCN(C4CCOCC4)CC3)n2C2CC2)c1 | -15.2 |
| CC(=O)NCCC1CCCCN1S(=O)(=O)c1cccc(C#N)c1 (centres undefined) | -10.8 |
| CCn1c(Cn2cncn2)nnc1C1CCN(Cc2ccc(C)o2)CC1 | -12.9 |
| COCc1cn([C@@H]2c3ccccc3C3(CCNCC3)[C@H]2O)nn1 | 1.2 |
| CSCCC(=O)N1CCC(Oc2cc(C)ccc2F)(C(=O)O)CC1 | -6.02 |
| O=C(c1coc(COc2cccc(F)c2)n1)N1CC[C@H](O)[C@@H](O)C1 | -11 |
| CN(C(=O)C1CCCCC1)[C@@H]1CCC[C@@H](N2CCOCC2)[C@@H]1O | -6.33 |
| O=C(CN1CCOC(Cn2cccn2)C1)NCCc1cccs1 (centres undefined) | -11.3 |

| SMILES | cytotoxicity at 10 µM [%] |
| --- | --- |
| CCOCC(O)CN1CCN(C(=O)c2cnc3n[nH]c(C)c3c2)CC1 (centres undefined) | -7.69 |
| CC(NC(=O)Nc1cccnc1N1CCCC1)c1nncn1C (centres undefined) | -10.1 |
| COc1cccc(CCC(=O)N2CCCC(n3cc(C)cn3)C2)c1 (centres undefined) | 4.28 |
| CCn1cc(CN2CCCN(C(=O)Cc3ccc(C)nc3)CC2)cn1 | -3.87 |
| OCC1CCCN1c1cc(N2CCN(c3ccccn3)CC2)ncn1 (centres undefined) | 3.97 |
| Cc1occc1C(=O)N1CCc2c(CNS(C)(=O)=O)cncc2C1 | 8.68 |
| O=C1CCCN1Cc1nnn2c1CN(c1cccnc1)CCC2 | 3.48 |
| CCOCC1CN(C(=O)c2cnccn2)Cc2cnn(CC3CC3)c21 (centres undefined) | -69.6 |
| COc1cc(COCC2CCN(Cc3ccccn3)CC2)cc(OC)c1 | -3.36 |
| CC(=O)NCC(=O)N1CCOC2(CCCN(c3cccnc3)C2)C1 (centres undefined) | -12.8 |
| Cc1noc(C)c1CN1CC[C@H]2[C@@H]1CCC(=O)N2CC1CCOCC1 | -1.38 |
| c1cncc(CN2CCC(c3ccc4c(c3)OCO4)CC2)c1 | -0.415 |
| CS(=O)(=O)NC[C@]12COC[C@H]1CN(CC1CCCC1)C2 | 1.52 |
| CCN1CCc2cc(-c3cncn3CC(=O)NC(C)(C)C)ccc21 | -18.9 |
| COCC1CC2(CCN(C(=O)c3cc(C)oc3C)CC2)CN1C(C)C (centres undefined) | -11.4 |
| Cn1cc(C[C@H]2[C@H](O)CCN2CC2CCOCC2)cn1 | -65.7 |
| CN(C)C(=O)N1Cc2ncn(C)c2C(COCC2CCOCC2)C1 (centres undefined) | -69.9 |
| CC(=O)NCC(=O)N1CCN(CCN(C)C)c2ncccc2C1 | -104 |
| O=C(O)c1c(-c2cccnc2)ncc2c1CCN(Cc1cccnc1)C2 | -3.14 |
| NC(=O)COc1ccc(CNCc2ccc(F)cc2F)cc1 | -14.4 |
| COc1ccc(CC(=O)N2Cc3nccn3CC(CN(C)C)C2)cc1 (centres undefined) | -116 |
| O=C(C1CC=CC1)N1CCc2c(COCc3ccncc3)cncc2C1 | -7.79 |
| O=C1CO[C@@H]2CN(Cc3ccsc3)C[C@H]2N1Cc1ccncc1 | -73 |
| O=C(NC[C@H]1OC[C@@H]2CCN(Cc3ccco3)C[C@@H]21)c1ccnnc1 | -143 |
| CC(C)n1c(=O)[nH]c2cn(-c3ccccc3)c(=O)n21 | -7.01 |

— ChEMBL document CHEMBL4513216, “Probing the Open Global Health Chemical Diversity Library for Multistage-Active Starting Points for Next-Generation Antimalarials” (ACS Infect Dis, 2020)
